From ChEMBL document CHEMBL4393735, “Molecular modelling, synthesis, and biological evaluations of a 3,5-disubstituted isoxazole fatty acid analogue as a PPARα-selective agonist” (Bioorg Med Chem, 2019)
The source made the active and inactive calls.

Key:
Assay type in all cases: cell-based
[1] = target: T1, Retinoic acid receptor RXR-alpha (Homo sapiens) (UniProt P19793); test: Agonist activity at full length human FLAG-tagged GAL4-DBD fused RXRalpha LBD (202 to 462 residues) expressed in COS1 cells at 25 to 50 uM measured after 18 hrs by dual luciferase reporter gene assay
T1 sequence (whole entry): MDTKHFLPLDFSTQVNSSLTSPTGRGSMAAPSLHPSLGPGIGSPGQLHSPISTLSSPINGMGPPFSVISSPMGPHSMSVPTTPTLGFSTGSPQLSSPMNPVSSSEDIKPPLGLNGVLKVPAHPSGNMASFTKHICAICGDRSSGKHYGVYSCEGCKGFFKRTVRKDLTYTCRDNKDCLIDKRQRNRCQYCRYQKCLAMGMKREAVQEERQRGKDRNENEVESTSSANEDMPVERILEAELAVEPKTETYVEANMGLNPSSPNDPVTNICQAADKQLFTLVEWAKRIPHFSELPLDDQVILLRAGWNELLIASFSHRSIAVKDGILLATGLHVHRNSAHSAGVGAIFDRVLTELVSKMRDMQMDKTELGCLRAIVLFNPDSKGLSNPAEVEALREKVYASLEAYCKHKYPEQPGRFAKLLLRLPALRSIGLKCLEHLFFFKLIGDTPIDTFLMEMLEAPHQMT
Procedure, shortened: (§1)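 COS-1 cells were transfected using Lipofectamine 2000 with GAL4-DBD–human NR-LBD plasmid, a 5×UAS-SV40 firefly luciferase reporter and pRL-CMV. After 6 h, cells were treated with 0, 25 or 50 μM in 0.1% DMSO (final) for 18 h. Firefly signal was normalized to Renilla, then to DMSO control and GAL4-only. Three biological replicates in quadruplicate, mean ± SEM, two-way ANOVA with Bonferroni.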

COS-1 = test: Cytotoxicity against African green monkey COS1 cells assessed as reduction in cell viability at 10^-3 M by LDH release assay relative to control; settings: chlorocebus aethiops, cos-1, 1000 µM
Procedure, shortened: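 COS-1 cells were treated across the same concentration series as the GAL4 dose-response runs. Cytotoxicity was measured as LDH released into medium (absorbance 492/750 nm) and by XTT viability assay (absorbance 450/690 nm). Results expressed relative to control.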

[2] = target: T2, Peroxisome proliferator-activated receptor delta (Homo sapiens) (UniProt Q03181); test: Agonist activity at full length human GAL4-DBD fused PPARdelta LBD expressed in COS1 cells at 25 to 50 uM measured after 18 hrs by dual luciferase reporter gene assay; procedure, shortened: as §1
T2 sequence (whole entry): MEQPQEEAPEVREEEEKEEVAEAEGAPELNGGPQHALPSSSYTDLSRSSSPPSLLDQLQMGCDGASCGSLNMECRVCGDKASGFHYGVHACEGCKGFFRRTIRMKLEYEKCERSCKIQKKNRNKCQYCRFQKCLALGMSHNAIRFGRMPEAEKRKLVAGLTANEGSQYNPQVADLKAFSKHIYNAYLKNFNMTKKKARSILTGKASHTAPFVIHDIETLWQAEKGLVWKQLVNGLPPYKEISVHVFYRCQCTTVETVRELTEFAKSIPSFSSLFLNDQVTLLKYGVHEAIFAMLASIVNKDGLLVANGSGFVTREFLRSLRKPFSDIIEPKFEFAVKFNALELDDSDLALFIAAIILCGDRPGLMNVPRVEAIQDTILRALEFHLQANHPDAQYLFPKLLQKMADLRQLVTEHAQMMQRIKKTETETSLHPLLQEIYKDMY

[3] = target: T3, Peroxisome proliferator-activated receptor alpha (Homo sapiens) (UniProt Q07869); test: Agonist activity at PPARalpha in human Huh7 cells assessed as activation of CPT1A mRNA expression at 50 uM measured after 18 hrs by qRT-PCR analysis
T3 sequence (whole entry): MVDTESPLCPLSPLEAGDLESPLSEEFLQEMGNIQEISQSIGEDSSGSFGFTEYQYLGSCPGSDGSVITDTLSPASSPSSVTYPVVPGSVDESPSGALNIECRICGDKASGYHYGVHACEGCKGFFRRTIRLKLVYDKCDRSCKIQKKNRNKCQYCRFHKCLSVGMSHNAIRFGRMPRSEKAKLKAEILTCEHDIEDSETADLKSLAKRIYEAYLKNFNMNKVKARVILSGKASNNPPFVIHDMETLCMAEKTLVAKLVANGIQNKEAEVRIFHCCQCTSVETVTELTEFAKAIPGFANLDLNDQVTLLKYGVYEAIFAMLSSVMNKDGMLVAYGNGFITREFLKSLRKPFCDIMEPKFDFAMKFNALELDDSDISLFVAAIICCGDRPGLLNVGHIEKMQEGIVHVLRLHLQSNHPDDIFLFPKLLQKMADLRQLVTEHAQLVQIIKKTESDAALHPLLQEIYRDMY
Procedure, shortened: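 Treatment for 18 h at 50 μM (or 1 μM for the 1 μM agents), DMSO vehicle. Harvested for qPCR. mRNA normalized to TBP by the comparative threshold method, expressed relative to DMSO control. Two biological replicates run in duplicate, mean ± SEM. Primary hepatocytes came from male C57BL/6N mice aged 7–8 weeks, isolated by portal-vein perfusion and digestion, seeded on collagen I and used on day 2. HuH-7 cells were kept in DMEM with 10% FBS and ITS.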

[4] = target: T4, Peroxisome proliferator-activated receptor gamma (Homo sapiens) (UniProt P37231); test: Inverse agonist activity at full length human FLAG-tagged GAL4-DBD fused PPARgamma LBD (205 to 505 residues) expressed in COS1 cells assessed as inhibition of rosiglitazone binding measured after 18 hrs by dual luciferase reporter gene assay
T4 sequence (whole entry): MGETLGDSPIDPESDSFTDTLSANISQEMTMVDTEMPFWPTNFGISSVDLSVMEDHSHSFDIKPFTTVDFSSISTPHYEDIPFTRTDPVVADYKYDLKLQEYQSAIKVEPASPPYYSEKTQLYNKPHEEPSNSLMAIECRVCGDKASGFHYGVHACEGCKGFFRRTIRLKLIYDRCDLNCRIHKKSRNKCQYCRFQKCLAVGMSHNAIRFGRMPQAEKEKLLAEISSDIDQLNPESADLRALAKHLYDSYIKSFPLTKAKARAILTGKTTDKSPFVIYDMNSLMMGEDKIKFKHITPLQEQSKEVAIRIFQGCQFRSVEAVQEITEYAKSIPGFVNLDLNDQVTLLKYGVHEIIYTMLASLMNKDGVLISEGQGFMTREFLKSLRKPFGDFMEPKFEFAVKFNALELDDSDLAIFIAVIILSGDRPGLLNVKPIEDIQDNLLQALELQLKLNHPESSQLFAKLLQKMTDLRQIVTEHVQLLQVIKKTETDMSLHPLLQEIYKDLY
Procedure, shortened: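 COS-1 cells carried GAL4-DBD–PPARγ-LBD with a UAS-luciferase reporter and Renilla control. Cells were titrated with increasing test compound in the presence of 1.0 μM rosiglitazone for 18 h in 0.1% DMSO. Firefly/Renilla ratio, normalized to GAL4-only activity.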

- Activity [1]: inactive
- Activity [2]: inactive
- Activity [3]: Active
- Activity [4]: inactive
Compound: CCCCCCCc1cc(CCCCCC(=O)O)no1
- Activity (COS-1): 60%
